Assay outcomes: PubChem BioAssay, several laboratories
Shown are actives, neighbours in structure and some others; about 1.5% of the full set was active somewhere.
CSN inh: CSN deneddylation inhibition; Q92905; inhibition, % at 12.5 µM; 360,000 compounds, 0.38% hits; AID 651999; Purified CSN, SCF-Nedd8-OG deneddylation, fluorescence polarization;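 active = pattern-corrected inhibition above about 35%, with an unprinted fluorescence ratio check between 0.5 and 1.5, limit read from the data, passing the limit was not always enough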;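 note: 0% = enzyme with substrate and 100% = substrate without enzyme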
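Assay system: Purified human Csn5 enzyme expressed in HEK293T cells | Amount: Enzyme 0.24 nM | Measured by: Fluorescence polarization readout | Medium: Tris/NaCl/DTT buffer, pH 7.5 | Compound dosing: One concentration, 12.5 µM, 0.25% DMSO | Times: 90 min incubation of compound, enzyme and substrate at room temperature | Control set: no-enzyme wells high, enzyme-with-substrate wells low | Read-out: % inhibition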
Rpn11 inh: Rpn11 (human) deubiquitinase inhibition | O00487 | human 26S proteasome, Ub4-pepOG fluorescence polarization; 20S core pre-blocked with epoxomicin | calls only at 20 µM | 360,000 compounds, 0.59% hits | AID 588493;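 active = inhibition at 20 µM, scaled to each plate's controls, above about 33%, limit read from the data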
HNF4A DNA FP: change in binding of human HNF4 alpha to DNA. activity change, % at 10 µM. HNF4a-FITC DNA binding, fluorescence polarization, 1 h. 360,000 compounds, 0.3% hits; in the data active = activity change above about 30%, passing the limit was not always enough
Target sequence (P41235 whole entry, looked up): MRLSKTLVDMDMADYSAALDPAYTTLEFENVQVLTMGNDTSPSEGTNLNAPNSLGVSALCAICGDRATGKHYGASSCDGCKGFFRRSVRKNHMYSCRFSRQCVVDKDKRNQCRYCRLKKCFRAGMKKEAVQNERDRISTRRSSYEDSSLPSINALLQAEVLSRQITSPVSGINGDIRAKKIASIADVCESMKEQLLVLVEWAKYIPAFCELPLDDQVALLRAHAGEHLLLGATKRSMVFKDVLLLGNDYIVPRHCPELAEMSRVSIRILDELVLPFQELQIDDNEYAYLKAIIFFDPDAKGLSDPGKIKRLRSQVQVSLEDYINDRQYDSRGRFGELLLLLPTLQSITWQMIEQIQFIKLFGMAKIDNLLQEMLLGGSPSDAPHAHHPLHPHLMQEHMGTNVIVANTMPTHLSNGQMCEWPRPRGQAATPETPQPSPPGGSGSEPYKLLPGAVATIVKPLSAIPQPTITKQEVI
TPT1 inh: blocks Candida albicans tRNA 2'-phosphotransferase | recombinant caTPT1, FP RNA substrate dephosphorylation | inhibition, % at 5 µM | 300,000 compounds, 0.81% hits | AID 1962;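 active = inhibition above the mean of all tested compounds plus 3 SD, set per screening campaign, cut at about 24% in these data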;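 note: plate controls were DMSO alone for no effect and ferristatin control at 100 nM for full effect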
An asterisk follows results filed as active; i = inactive; nt = no result given; + = active, no number; ! = not confirmed by another sample.

SMILES	CSN inh	Rpn11 inh	HNF4A DNA FP	TPT1 inh
O=C(c1ccccc1)c1ccc[nH]1	1.8	i	1.6	nt
Cc1ccc(S(=O)(=O)N2C[C@H]3[C@H]4C(=O)N(c5ccccc5)C(=O)[C@H]4CC(=O)[C@H]3[C@@H]2c2cccc3ccccc23)cc1	-3.0	i	-4.5	nt
Cc1cc(C)nc(NC(=O)NC(=O)c2ccccc2)n1	-2.8	i	3.5	-3.8
Cc1nnsc1C(=O)N1CCCC(C)(C(=O)NS(=O)(=O)C2CC2)C1 (centres undefined)	2.9	i	1.0	nt
O=C(CSc1nnc2scc(-c3ccccc3)n12)Nc1nsc(-c2ccccc2)n1	32.4	i	10.3	2.2
Cc1ccc(C2CC(=O)N3CN(c4ccc(Br)cc4)CSC3=C2C#N)o1 (centres undefined)	35.3*	+	-10.7	17.5
Cn1nnnc1Sc1ncnc2scc(-c3ccc(F)cc3)c12	9.8	+	20.9	24.1
C/C(N)=C(/C#N)C(=O)COC(=O)C1CCC(C(C)(C)C)CC1 (centres undefined)	116.8*	i	-1.1	-2.4
Oc1c(C=C2N=c3ccccc3=N2)sc(=S)n1-c1ccc(F)cc1	-4.8	i	38.8*!	18.5
CN1CCC(=NNC(=O)C(=O)Nc2cccc(Br)c2)CC1	-1.1	i	31.2*	-7.5
O=C(/C=C/c1cn(-c2ccccc2)nc1-c1cccc(Cl)c1)N1CCN(c2ccccn2)CC1	153.4*	i	1.7	-4.0
CCCn1c(N)c(N(CCOC)C(=O)c2cc(C)cc(C)c2)c(=O)[nH]c1=O	5.2	i	34.6*	1.8
CCN(CC)S(=O)(=O)c1ccc(C(=O)NCC2(N3CCOCC3)CCCCC2)cc1	0.1	i	-3.7	nt
Cc1cc(=O)c2ccccc2n1CC(=O)NCc1ccccc1	-2.2	i	30.4*	-7.7
CC(C)/C=C/C(=O)N1CCC(N2CCC(C(=O)NCc3ccccn3)CC2)CC1	-3.5	i	1.9	-12.8
CC(=O)c1cccc(NC(=O)CSc2ncc(C(=O)Nc3ccccc3)c(=O)n2C)c1	4.3	i	2.2	1.6
CCOC(=O)c1cccc(N/C=C/C(=O)c2ccc(OC)c(OC)c2)c1	92.2*	i	1.4	5.5
CCOC(=O)C(=Cc1ccc(-c2ccsc2C(=O)OC)o1)C(=O)OCC	117.6*	i	4.9	1.1
C[C@@H]1CN([C@H](C)CO)C(=O)CCCn2cc(nn2)CO[C@H]1CN(C)C(=O)OCc1ccccc1	-0.8	i	1.2	nt
CC(NC(=O)c1ccccc1)c1nnc(SCC(=O)NC2CCCC2)n1C (centres undefined)	3.0	i	0.2	-3.8
Cc1ccc(-c2ccc(/C=N/n3cnnc3)o2)cc1	1.1	i	0.4	-0.3
O=C(COc1ccccc1)Nc1sc2c(c1C(=O)NCc1cccnc1)CCCC2	40.9*	i	-12.5	2.3
O=C(N/C(=C/c1ccccc1)C(=O)N1CCCCC1)c1ccco1	0.8	i	0.8	-4.5
COc1ccccc1-c1csc(C(C)(O)c2ccccc2)n1 (centres undefined)	3.5	i	-2.1	nt
N#Cc1cc(Oc2ccccc2)c(-n2nnc3ccccc32)cc1C#N	0.7	i	4.5	0.8
SMILES	CSN inh	Rpn11 inh	HNF4A DNA FP	TPT1 inh
CCCc1nc2c3ccccc3ccn2c1Cc1ccc(OC)cc1C	26.3	nt	42.7*	nt
COc1cc(/C=C2\CCC(C)C3=C(c4cc(OC)c(OC)c(OC)c4)C(C#N)=C(N)OC32)cc(OC)c1OC (centres undefined)	74.9	nt	77.6*	nt
CCn1cc(CNC(=O)/C=C/c2cnn(C)c2)c(C)n1	-1.1	i	45.4*	-1.4
CN1C(=O)c2ccccc2NC(=O)[C@]12O[C@@H]2c1cccc(O)c1	13.4	i	-7.5	24.1*
C[C@H](CO)N1C[C@H](C)[C@@H](CN(C)C)Oc2c(NC(=O)CCC(F)(F)F)cccc2C1=O	-4.4	i	-4.6	nt
CCOC(=O)c1sc(NC(=O)CSc2nc3cccnc3n2C)nc1C	6.0	i	-0.7	-2.0
CC(=O)Nc1ccc(-c2ccnc3c2CC(C)(C(=O)Nc2ccc(F)c(Cl)c2)O3)cc1 (centres undefined)	1.4	i	5.4	nt
CC(C(=O)O)N1C(=O)CSC1=S (centres undefined)	3.9	i	88.4*	-3.5
CCCCCCCCCCCCCCCC[n+]1cccc(C(=O)N(CC)CC)c1	4.0	+!	3.5	0.8
N=c1c2c(n(Cc3ccc(Cl)cc3)c3c1CCC3)CCC2	0.5	i	41.9*	1.3
Cc1ccc(CC(=O)Nc2ccc(C(=O)N3CCCCC3)cc2)cc1	-2.1	i	-2.5	-5.2
COc1ccc(CCn2c(O)c(C=Nc3cccc(F)c3)c(=O)[nH]c2=O)cc1OC	3.3	i	1.4	5.5
O=C1Cc2cc(S(=O)(=O)Nc3cccc([N+](=O)[O-])c3)cc3c2N1CCC3	2.1	i	-1.3	-1.2
CC(=O)Oc1ccc(C(=O)Cc2ccccn2)c(O)c1	2.9	i	-1.4	-0.9
CC(C)(C)NC1=NCCNC(c2ccccc2)=C1	-1.5	i	-0.3	nt
Cn1c(N)c(C(=O)COC(=O)c2cc(-c3ccccc3)nc3ccccc23)c(=O)n(C)c1=O	nt	nt	nt	-3.0
COc1cccc(CSc2nc3ccccc3[nH]2)c1	0.0	i	32.5*	-0.7
c1ccc(CC[C@@H]2CC[C@@H](CCc3ccccc3)N2)cc1	42.9*	i	7.1	nt
COc1ccc(N(C)S(=O)(=O)c2ccc3c(c2)NC(=O)CC(=O)N3)c(OC)c1	0.9	i	-1.0	-1.5
Cc1ccc2cc(CCNC(=O)c3ccc4c(c3)OCO4)c(=O)[nH]c2c1C	6.7	i	33.9*	-3.9
O=C(N/N=C/c1ccc(O)c(Br)c1)c1cc2c(ccc3ccccc32)o1	4.7	i	4.8	nt
CCC1(c2ccccc2)NC(=O)N(CC(=O)NC2CCCCCC2)C1=O (centres undefined)	-1.5	i	3.7	nt
Cc1ccc(S(=O)(=O)N2C[C@H]3[C@H]4C(=O)N(c5ccccc5)C(=O)[C@H]4CC(=O)[C@H]3[C@@H]2c2ccccc2F)cc1	111.0*	i	-3.7	nt
CSc1nnnn1CCn1nnnc1SC	51.2*	i	-5.2	-2.5
Cc1cc(C)n2nc(N)c(N=Nc3ccccc3)c2n1	4.5	i	-1.8	-1.1
CCCCCc1ccc(OCCC[n+]2ccccc2)c(CCCCC)c1	-4.2	i	4.4	2.4
CCOc1cc(/C=C2/C(=N)N3C(=NC2=O)SN=C3S(=O)(=O)C(C)C)ccc1OC(=O)c1ccco1	28.3	nt	38.6*	14.8
CCCCCCCCCCCCCCCC[N+](C)(C)CCN(Cc1ccc(OC)cc1)c1ncccn1	23.1	+	26.5	-2.3
Cn1c(SCc2ccccc2)nnc1-c1ccc2nonc2c1	4.6	i	-1.2	2.6
